Laboratory results published in ChEMBL document CHEMBL4145627, “Expansion of cat-ELCCA for the Discovery of Small Molecule Inhibitors of the Pre-let-7-Lin28 RNA-Protein Interaction” (ACS Med Chem Lett, 2018).
The source made the active and inactive calls. No cut-off for these calls is given here.

Tests used:
Protein lin-28 homolog A = target: T1, Protein lin-28 homolog A (Mus musculus, UniProt Q8K3Y3); assay: (§1) Binding affinity to mouse N-terminal Halo-fused/biotin-labelled Lin28A expressed in Escherichia coli BL21(DE3) assessed as inhibition of protein interaction with pre-Let-7d microRNA measured after 1 hr by cat-ELCCA
T1 sequence (Q8K3Y3 whole entry): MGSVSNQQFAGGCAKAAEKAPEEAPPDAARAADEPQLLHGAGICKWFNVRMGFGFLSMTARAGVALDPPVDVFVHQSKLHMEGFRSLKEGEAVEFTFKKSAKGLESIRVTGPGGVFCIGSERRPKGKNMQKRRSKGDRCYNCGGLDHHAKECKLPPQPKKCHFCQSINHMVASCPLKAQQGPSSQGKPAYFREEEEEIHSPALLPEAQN
Method in brief: (§2)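 Biotinylated HaloTag-mLin28A (10 μL of 200 nM in storage buffer) immobilized on streptavidin plates overnight at 4 °C. TCO-pre-let-7d (200 nM in binding buffer) added with compound, 5% DMSO final, 1 h at 25 °C. Then mTet-HRP (750 nM) click for 1 h at 25 °C, washes, chemiluminescent read. CRCs were eight points, 3.3–120 μM.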

[1] = target: T2, Protein lin-28 homolog A (Mus musculus) (UniProt Q8K3Y3); assay: as §1; method in brief: as §2
T2 sequence (whole entry): T1 sequence (Q8K3Y3 whole entry)

[2] = target: T2, Protein lin-28 homolog A (Mus musculus); assay: Binding affinity to mouse N-terminal Halo-fused/biotin-labelled Lin28A expressed in Escherichia coli BL21(DE3) assessed as inhibition of protein interaction with pre-Let-7d microRNA by electrophoretic mobility shift assay
[3] = target: T3, Protein lin-28 homolog B (Homo sapiens) (UniProt Q6ZN17); assay: Binding affinity to human N-terminal Halo-fused/biotin-labelled Lin28B expressed in Escherichia coli BL21(DE3) assessed as inhibition of protein interaction with pre-Let-7d microRNA measured after 1 hr by cat-ELCCA
T3 sequence (whole entry): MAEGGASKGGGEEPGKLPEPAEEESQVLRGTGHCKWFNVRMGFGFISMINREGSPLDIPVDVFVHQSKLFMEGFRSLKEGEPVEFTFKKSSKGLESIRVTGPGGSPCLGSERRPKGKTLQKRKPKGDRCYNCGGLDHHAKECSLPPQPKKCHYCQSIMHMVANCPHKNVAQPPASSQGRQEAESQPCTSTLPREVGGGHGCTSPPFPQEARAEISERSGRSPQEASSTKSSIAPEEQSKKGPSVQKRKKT
Method in brief: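 Human Lin28B, cloned from A549 cDNA as a HaloTag fusion, expressed in E. coli (IPTG 500 μM, overnight 37 °C), Ni-NTA purified, biotinylated with Biotin-PEG7-HaloTag ligand (10 equiv, overnight 4 °C), immobilized on streptavidin plates. TCO-labelled pre-let-7d plus compound in Tris binding buffer with ZnCl₂ and β-mercaptoethanol, 5% DMSO final, 25 °C 1 h. Bound RNA detected by mTet-HRP click chemistry and chemiluminescence. IC50 from curves.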

[4] = target: T2, Protein lin-28 homolog A (Mus musculus); assay: Binding affinity to mouse N-terminal Halo-fused/biotin-labelled Lin28A expressed in Escherichia coli BL21(DE3) assessed as inhibition of protein interaction with pre-Let-7a microRNA at 20 to 50 uM by electrophoretic mobility shift assay
[5] = target: T2, Protein lin-28 homolog A (Mus musculus); assay: Binding affinity to mouse N-terminal Halo-fused/biotin-labelled Lin28A expressed in Escherichia coli BL21(DE3) at 18.7 to 75 uM by surface plasmon resonance analysis
Method in brief: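 SPR on BioCap chip with biotinylated HaloTag-Lin28A immobilized at 2,300 RU. Running buffer: 50 mM Tris pH 7.6, 150 mM NaCl, 1 mM β-ME, 5% glycerol, 0.05% Tween-20, 1 mM ZnCl₂, 5% DMSO. Analytes at 75, 37.5, 18.7 μM, injected 50 μL at 50 μL/min; regeneration between cycles.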

[6] = Binding affinity to synthetic biotinylated pre-let-7d microRNA at 6.25 to 100 uM by surface plasmon resonance analysis
Method in brief: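 SPR with biotinylated pre-let-7d immobilized at 2,300 RU on BioCap chip. Analytes at 100, 50, 25, 12.5, 6.25 μM, injected 30 μL at 30 μL/min; regeneration between cycles.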

[7] = target: Endoribonuclease Dicer (Homo sapiens) (UniProt Q9UPY3); assay: Binding affinity to dicer (unknown origin) assessed as inhibition of dicer-meditated pre-let-7d microRNA maturation at 100 uM by electrophoretic mobility shift assay
Endoribonuclease Dicer (Homo sapiens), sequence (Q9UPY3 whole entry): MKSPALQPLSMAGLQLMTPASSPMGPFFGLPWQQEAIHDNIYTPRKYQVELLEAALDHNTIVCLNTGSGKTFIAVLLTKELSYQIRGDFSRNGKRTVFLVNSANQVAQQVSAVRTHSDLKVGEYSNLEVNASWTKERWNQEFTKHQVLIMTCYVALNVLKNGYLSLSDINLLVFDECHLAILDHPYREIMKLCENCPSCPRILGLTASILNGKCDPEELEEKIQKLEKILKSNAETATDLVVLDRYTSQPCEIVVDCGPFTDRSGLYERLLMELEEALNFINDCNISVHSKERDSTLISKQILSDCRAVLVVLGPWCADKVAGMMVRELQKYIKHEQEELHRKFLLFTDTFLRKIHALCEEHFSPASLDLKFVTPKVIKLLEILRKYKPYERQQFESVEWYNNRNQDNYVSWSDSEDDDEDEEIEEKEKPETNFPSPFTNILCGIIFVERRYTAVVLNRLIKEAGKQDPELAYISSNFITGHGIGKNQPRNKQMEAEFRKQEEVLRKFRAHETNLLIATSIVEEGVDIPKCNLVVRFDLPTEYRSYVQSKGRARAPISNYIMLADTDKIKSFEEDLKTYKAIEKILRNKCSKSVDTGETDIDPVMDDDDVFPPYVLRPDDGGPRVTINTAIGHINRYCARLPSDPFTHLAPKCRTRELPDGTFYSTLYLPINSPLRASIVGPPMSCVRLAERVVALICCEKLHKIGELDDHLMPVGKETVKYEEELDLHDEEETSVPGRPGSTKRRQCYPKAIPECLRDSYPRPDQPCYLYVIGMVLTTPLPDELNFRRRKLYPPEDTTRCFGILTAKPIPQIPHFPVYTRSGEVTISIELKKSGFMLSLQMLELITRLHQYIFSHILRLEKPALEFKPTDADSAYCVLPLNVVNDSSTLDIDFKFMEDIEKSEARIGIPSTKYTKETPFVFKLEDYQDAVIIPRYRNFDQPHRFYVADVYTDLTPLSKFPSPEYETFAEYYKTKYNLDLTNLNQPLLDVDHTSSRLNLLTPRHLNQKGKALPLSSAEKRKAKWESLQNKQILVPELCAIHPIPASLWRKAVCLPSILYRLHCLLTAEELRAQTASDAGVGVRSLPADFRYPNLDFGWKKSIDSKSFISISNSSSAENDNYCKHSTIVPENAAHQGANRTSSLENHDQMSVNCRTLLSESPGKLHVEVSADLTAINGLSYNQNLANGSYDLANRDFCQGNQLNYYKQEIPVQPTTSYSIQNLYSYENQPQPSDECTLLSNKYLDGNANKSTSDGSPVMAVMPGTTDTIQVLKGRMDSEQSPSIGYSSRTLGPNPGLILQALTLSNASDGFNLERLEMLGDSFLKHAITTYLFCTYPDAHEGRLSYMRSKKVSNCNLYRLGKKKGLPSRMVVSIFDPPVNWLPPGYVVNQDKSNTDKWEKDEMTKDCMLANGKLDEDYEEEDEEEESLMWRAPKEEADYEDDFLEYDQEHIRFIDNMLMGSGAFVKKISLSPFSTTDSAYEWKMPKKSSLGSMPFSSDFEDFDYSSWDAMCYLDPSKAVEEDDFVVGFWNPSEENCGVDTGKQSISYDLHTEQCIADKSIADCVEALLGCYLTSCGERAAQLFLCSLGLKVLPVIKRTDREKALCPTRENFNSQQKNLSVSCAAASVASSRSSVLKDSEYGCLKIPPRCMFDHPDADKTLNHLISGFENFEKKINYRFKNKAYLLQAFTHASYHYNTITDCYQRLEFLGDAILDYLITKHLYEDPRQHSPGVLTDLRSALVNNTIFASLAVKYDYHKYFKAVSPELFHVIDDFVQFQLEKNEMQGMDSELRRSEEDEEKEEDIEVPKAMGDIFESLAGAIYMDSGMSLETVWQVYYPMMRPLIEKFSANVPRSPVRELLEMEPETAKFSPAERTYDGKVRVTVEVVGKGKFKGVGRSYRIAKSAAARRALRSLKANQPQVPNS
Method in brief: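 Dicer-mediated pre-let-7d maturation tested with compound at 100 μM; samples run with and without Dicer; procedure cited to earlier work.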

[8] = target: Eukaryotic translation initiation factor 4E/Eukaryotic translation initiation factor 4E-binding protein 1 (Homo sapiens) (UniProt P06730+Q13541); assay: Inhibition of eIF4E-4E-BP1 (unknown origin) interaction at 100 uM by cat-ELCCA; assay type: protein assay
Eukaryotic translation initiation factor 4E/Eukaryotic translation initiation factor 4E-binding protein 1 (Homo sapiens), sequence (P06730 2-217 limits assumed): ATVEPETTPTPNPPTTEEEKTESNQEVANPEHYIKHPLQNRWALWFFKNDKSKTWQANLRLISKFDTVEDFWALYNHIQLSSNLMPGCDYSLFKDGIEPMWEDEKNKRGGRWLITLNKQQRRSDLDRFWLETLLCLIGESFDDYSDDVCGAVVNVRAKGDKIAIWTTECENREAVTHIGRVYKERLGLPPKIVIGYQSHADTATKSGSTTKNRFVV
Eukaryotic translation initiation factor 4E/Eukaryotic translation initiation factor 4E-binding protein 1 (Homo sapiens), sequence (Q13541 2-118 partner limits assumed): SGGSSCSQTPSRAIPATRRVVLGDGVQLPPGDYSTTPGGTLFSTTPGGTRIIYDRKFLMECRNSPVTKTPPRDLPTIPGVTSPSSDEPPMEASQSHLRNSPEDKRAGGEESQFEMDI
Method in brief: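 Counter-screen: eIF4E–4E-BP1 interaction read by cat-ELCCA with compound at 100 μM; assay setup cited to earlier work.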

[9] = target: T2, Protein lin-28 homolog A (Mus musculus); assay: Binding affinity to mouse N-terminal Halo-fused/biotin-labelled Lin28A expressed in Escherichia coli BL21(DE3) assessed as inhibition of protein interaction with microRNA at 20 to 50 uM by electrophoretic mobility shift assay

Row | Structure (SMILES) | IC50 (Protein lin-28 homolog A) | other results
1 | Cc1ccc(NS(=O)(=O)c2ccc(F)cc2)c(NS(=O)(=O)c2ccc(F)cc2)c1 | 16.2 µM | –
2 | O=S(=O)(Nc1cccc(NS(=O)(=O)c2ccccc2)c1)c1ccccc1 | – | inhibition [1]: inactive
3 | Cc1ccc(NS(=O)(=O)c2ccccc2)c(NS(=O)(=O)c2ccccc2)c1 | 28.8 µM | –
4 | O=S(=O)(Nc1ccccc1NS(=O)(=O)c1cccc(Cl)c1)c1cccc(Cl)c1 | 5.7 µM | –
5 | Cc1ccc(S(=O)(=O)Nc2ccc(F)cc2NS(=O)(=O)c2ccc(C)cc2)cc1 | 8.3 µM | inhibition [2]: Active; inhibition [3]: Active; inhibition [4]: Active; Activity [5]: Active; Activity [6]: inactive; inhibition [7]: inactive; inhibition [8]: inactive; inhibition [9]: Active
6 | Cc1ccc(NS(=O)(=O)c2cccc(Cl)c2)c(NS(=O)(=O)c2cccc(Cl)c2)c1 | 4.3 µM | –
7 | O=S(=O)(Nc1ccccc1NS(=O)(=O)c1ccccc1)c1ccccc1 | 32.2 µM | –
8 | Cc1ccc(S(=O)(=O)Nc2ccc(C)cc2NS(=O)(=O)c2cccc(C(F)(F)F)c2)cc1 | 10.4 µM | inhibition [2]: Active; inhibition [3]: Active; inhibition [4]: Active; inhibition [7]: inactive; inhibition [9]: Active
9 | O=S(=O)(Nc1ccccc1NS(=O)(=O)c1ccc(F)cc1)c1ccccc1 | 13.9 µM | –
10 | O=S(=O)(Nc1ccccc1NS(=O)(=O)c1cccc(Br)c1)c1ccc(F)cc1 | 16.2 µM | –
11 | O=S(=O)(Nc1ccccc1NS(=O)(=O)c1ccc(Cl)cc1)c1ccc(Cl)cc1 | 27.5 µM | –
12 | O=S(=O)(Nc1ccccc1NS(=O)(=O)c1cccc(Cl)c1)c1ccc(F)cc1 | 10.8 µM | –
13 | Cc1ccc(S(=O)(=O)Nc2ccc(C)cc2NS(=O)(=O)c2ccc(F)cc2)cc1 | 11.7 µM | –
14 | Cc1ccc(NS(=O)(=O)c2ccc(Cl)cc2)c(NS(=O)(=O)c2ccc(Cl)cc2)c1 | 28.4 µM | –
15 | COc1ccc(S(=O)(=O)Nc2ccccc2NS(=O)(=O)c2ccc(F)cc2)cc1 | 17.2 µM | –
16 | O=C(Nc1ccccc1NC(=O)c1ccccc1)c1ccccc1 | – | inhibition [1]: inactive
17 | COc1ccc(S(=O)(=O)Nc2ccccc2NS(=O)(=O)c2ccc(OC)cc2)cc1 | 16.7 µM | –
18 | O=S(=O)(c1ccccc1)N1CCN(S(=O)(=O)c2ccccc2)c2ccccc21 | – | inhibition [1]: inactive
19 | Nc1ccccc1NS(=O)(=O)c1ccccc1 | – | inhibition [1]: inactive
20 | Cc1ccc(S(=O)(=O)Nc2ccc(F)cc2NS(=O)(=O)c2ccc(C)c(Cl)c2)cc1Cl | 3.7 µM | –
21 | Cc1ccc(S(=O)(=O)Nc2ccccc2NS(=O)(=O)c2ccc(C)c(Cl)c2)cc1Cl | 2.3 µM | –
22 | CC(=O)Nc1ccc(S(=O)(=O)Nc2ccccc2NS(=O)(=O)c2ccc(NC(C)=O)cc2)cc1 | 62.5 µM | –
23 | Cc1ccc(S(=O)(=O)Nc2ccc(C)cc2NS(=O)(=O)c2ccc(C)cc2)cc1 | 14.1 µM | –
24 | O=S(=O)(Nc1ccccc1NS(=O)(=O)c1ccc(F)cc1)c1ccc(F)cc1 | 28.3 µM | –
25 | O=S(=O)(Nc1ccccc1NS(=O)(=O)c1ccc(Cl)cc1)c1ccc(F)cc1 | 27.3 µM | –
26 | O=S(=O)(Nc1ccccc1NS(=O)(=O)c1ccc(Br)cc1)c1ccc(Br)cc1 | 17.5 µM | –
